From ChEMBL document CHEMBL1125261, “1-Naphthylpiperazine derivatives as potential atypical antipsychotic agents” (J Med Chem, 1991)
pIC50: −log10 of the molar value. Activity calls are given as the source filed them. No cut-off for these calls is given here.

Assays:
[1] = target: Adrenergic receptor alpha; assay: Compound was evaluated In vitro for its activity by binding to Alpha receptor in the rat brain using [3H]prazosin as radioligand.; assay type: tissue-based
Summary of the method: (§1)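 Whole rat brain minus cerebellum homogenized and washed twice in 50 mM Tris-HCl pH 7.7, resuspended in Tris pH 8.0. Incubated in triplicate with 0.22 nM (final) [3H]prazosin and drug, 25 °C, 30 min. Blank was 50 μM norepinephrine. Filtered through glass fiber and scintillation counted. IC50 from three log concentrations in triplicate.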

D(2) dopamine receptor = D(2) dopamine receptor (Rattus norvegicus, UniProt P61169); assay: Binding affinity to dopamine receptor D2 in the rat brain using [3H]NPA as radioligand; assay type: tissue-based
Chain of D(2) dopamine receptor (P61169 whole entry): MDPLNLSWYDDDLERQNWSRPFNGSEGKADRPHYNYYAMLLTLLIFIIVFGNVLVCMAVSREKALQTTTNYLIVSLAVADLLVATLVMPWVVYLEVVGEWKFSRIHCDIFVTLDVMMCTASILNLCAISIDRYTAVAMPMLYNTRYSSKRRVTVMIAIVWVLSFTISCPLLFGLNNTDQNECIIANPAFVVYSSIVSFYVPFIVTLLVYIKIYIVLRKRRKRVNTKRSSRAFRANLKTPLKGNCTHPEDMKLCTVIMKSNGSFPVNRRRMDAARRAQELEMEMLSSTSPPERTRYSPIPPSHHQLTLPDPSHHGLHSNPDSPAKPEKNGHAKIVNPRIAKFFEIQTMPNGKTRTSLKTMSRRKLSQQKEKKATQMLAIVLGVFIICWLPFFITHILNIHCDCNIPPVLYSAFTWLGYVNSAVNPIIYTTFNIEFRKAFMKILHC
Summary of the method: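 Rat brain D2 binding with [3H]NPA as ligand. IC50 taken from dose-response curves over three log concentrations of test compound, each in triplicate.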

Rattus norvegicus [2] = assay: Compound was evaluated for the inhibition of apomorphine induced stereotypy behavior in rats after sc administration.; assay type: functional; set-up: unit not given here
Summary of the method: (§2)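 Male Sprague-Dawley rats (250–300 g, five per group) given test drug (2 mL/kg) or saline. At 1, 3 and 5 h they received apomorphine 0.75 mg/kg sc in water with 0.1% ascorbic acid. Stereotypy was rated every 10 min up to 50 min. ANOVA then Dunnett's t test over half-log dose multiples; MED was the lowest significant dose.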

[3] = target: T1, 5-hydroxytryptamine receptor 1A (Rattus norvegicus, UniProt P19327); assay: Binding affinity to 5-hydroxytryptamine 1A receptor in the rat brain using [3H]8-hydroxy-2-(di-n-propylamine)tetralin as radioligand.; assay type: tissue-based
T1 sequence (P19327 whole entry): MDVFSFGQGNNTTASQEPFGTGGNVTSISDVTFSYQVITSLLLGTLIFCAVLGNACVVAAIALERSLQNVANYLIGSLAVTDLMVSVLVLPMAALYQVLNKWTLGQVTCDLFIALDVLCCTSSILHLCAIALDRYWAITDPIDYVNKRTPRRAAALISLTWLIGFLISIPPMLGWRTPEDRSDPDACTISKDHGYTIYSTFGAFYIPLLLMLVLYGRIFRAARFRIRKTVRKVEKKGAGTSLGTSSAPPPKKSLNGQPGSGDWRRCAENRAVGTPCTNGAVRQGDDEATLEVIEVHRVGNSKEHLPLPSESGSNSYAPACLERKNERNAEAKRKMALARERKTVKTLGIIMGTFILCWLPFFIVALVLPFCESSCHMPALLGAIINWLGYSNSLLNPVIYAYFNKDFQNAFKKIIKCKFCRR
Summary of the method: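 Rat forebrain P2 membranes: lysed in 5 mM Tris acetate pH 7.4, washed, preincubated 30 min at 30 °C. Incubated with [3H]-8-OH-DPAT and test drug, 30 °C, 20 min; filtered, scintillation counted.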

[4] = target: T2, Serotonin 2 (5-HT2) receptor (Rattus norvegicus, UniProt P30994+P08909+P14842); assay: (§3) Compound was evaluated In vitro for its activity by binding to 5-hydroxytryptamine 2 receptor in the rat brain using [3H]ketanserin as radioligand.; assay type: tissue-based
Summary of the method: (§4)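 Frozen male Sprague-Dawley rat brain cut into 20-μm cryostat sections. Incubated in 50 mM Tris pH 7.5 with 1 nM [3H]ketanserin and test drug, room temperature, 30 min; nonspecific binding with 2 μM pipamperone. Washed in ice-cold buffer, exposed to tritium film 6 weeks, read by densitometry.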

[5] = target: Adrenergic receptor alpha; assay: In vitro binding activity against Alpha receptor in rat brain using [3H]prazosin; assay type: tissue-based; summary of the method: as §1
[6] = target: T2, Serotonin 2 (5-HT2) receptor; assay: Compound was evaluated for its activity by binding to 5-hydroxytryptamine 2 receptor in the rat brain using [3H]ketanserin as radioligand.; assay type: tissue-based; summary of the method: as §4
[7] = target: T2, Serotonin 2 (5-HT2) receptor; assay: as §3; assay type: tissue-based; remark: listed apart in the source
Rattus norvegicus [8] = assay: Antipsychotic activity determined in vivo by inhibition of amphetamine induced locomotor behavior in rats by the po administration.; assay type: functional
Summary of the method: (§5)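 Male Sprague-Dawley rats (275–325 g, eight per group) habituated overnight in automated activity boxes, then dosed with test compound suspended in 90% saline/5% ethanol/5% Emulphor. d-Amphetamine sulfate 1.36 mg/kg given 1 h later. Floor quadrant crossings counted over 3 h. ANOVA with Dunnett's test; ED50 and 95% confidence limits by probit analysis of means converted to percent inhibition.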

Rattus norvegicus [9] = assay: Antipsychotic activity determined in vivo by inhibition of amphetamine induced locomotor behavior in rats by the sc administration.; assay type: functional; summary of the method: as §5
Rattus norvegicus [10] = assay: Compound was evaluated for the inhibition of haloperidol induced catalepsy behavior in rats after po administration.; assay type: functional
Summary of the method: (§6)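 Catalepsy was tested on a horizontal rod after 3 h. Test drug or vehicle was then given and catalepsy duration scored every 30 min for 2.5 h. One-way ANOVA with Dunnett's test over half-log dose multiples; MED was the lowest significant dose.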

Rattus norvegicus [11] = assay: Compound was evaluated for the inhibition of haloperidol induced catalepsy behavior in rats after sc administration.; assay type: functional; set-up: unit not given here; summary of the method: as §6
Rattus norvegicus [12] = assay: Compound was evaluated for inhibition of apomorphine induced stereotypy behavior in rats after sc administration.; assay type: functional; summary of the method: as §2
[13] = target: Adrenergic receptor alpha; assay: Compound was evaluated In vitro for its activity by binding to Alpha adrenergic receptor in the rat brain using [3H]prazosin as radioligand.; assay type: tissue-based
Rattus norvegicus [14] = assay: Compound was evaluated for the inhibition of apomorphine induced stereotypy behavior in rats after ip administration.; assay type: functional; summary of the method: as §2
Rattus norvegicus [15] = assay: Compound was evaluated for the inhibition of apomorphine induced stereotypy behavior in rats after po administration.; assay type: functional; summary of the method: as §2
Rattus norvegicus [16] = assay: Compound was evaluated for the inhibition of haloperidol induced catalepsy behavior in rats after sc administration; Inactive; assay type: functional, organism-based

Compound | pIC50 (D(2) dopamine receptor) | MED (Rattus norvegicus [2]) | pIC50 [3] | IC50 [5] | ED50 (Rattus norvegicus [9]) | other results
CNc1nc(-c2ccc(CCN3CCN(c4cccc5ccccc45)CC3)cc2)cs1 | 6.81 | >10 | – | – | – | IC50 [1]: 0.252 µM
CC1(C)C(=O)Nc2ccc(CCN3CCN(c4cccc5ccccc45)CC3)cc21 | 7.07 | – | 8.16 | 0.04 µM | – | IC50 [4]: 0.0118 µM
c1ccc2c(N3CCNCC3)cccc2c1 | – | – | – | – | – | IC50 [6]: 0.062 µM
O=C1Cc2cc(CCN3CCN(c4cccc5ccccc45)CC3)ccc2N1 | 7.42 | – | 8.31 | 0.024 µM | 1.21 mg/kg | IC50 [7]: 0.02 µM; ED50 (Rattus norvegicus [8]): 13.3 mg/kg; MED (Rattus norvegicus [10]): 10; MED (Rattus norvegicus [11]): >10
Oc1nc(-c2ccc(CCN3CCN(c4cccc5ccccc45)CC3)cc2)cs1 | 7.10 | >17.8 | – | 0.065 µM | > 10 mg/kg | IC50 [6]: 0.249 µM; MED (Rattus norvegicus [11]): 10
Cc1sc(N)nc1-c1ccc(CCN2CCN(c3cccc4ccccc34)CC2)cc1 | 6.80 | – | – | 0.234 µM | > 10 mg/kg | MED (Rattus norvegicus [12]): >3.2; MED (Rattus norvegicus [11]): >3.2
Oc1nc2ccc(CCN3CCN(c4cccc5ccccc45)CC3)cc2s1 | – | >10 | 8.66 | – | – | IC50 [7]: 0.05 µM; IC50 [13]: 0.024 µM
CCN1C(=O)Cc2cc(CCN3CCN(c4cccc5ccccc45)CC3)ccc21 | 7.09 | – | 8.54 | 0.248 µM | – | –
Nc1nc(-c2ccc(CCN3CCN(c4cccc5ccccc45)CC3)cc2)cs1 | 7.14 | – | 7.96 | 0.135 µM | – | IC50 [7]: 0.385 µM; ED50 (Rattus norvegicus [8]): 25.3 mg/kg; MED (Rattus norvegicus [14]): 10; MED (Rattus norvegicus [15]): 32; MED (Rattus norvegicus [10]): 3.2
O=C(CCCN1CCC(O)(c2ccc(Cl)cc2)CC1)c1ccc(F)cc1 [HALOPERIDOL] | – | 0.032 | – | – | – | MED (Rattus norvegicus [16]): inactive
c1ccc2c(N3CCN(CCc4ccc(-c5csnn5)cc4)CC3)cccc2c1 | 7.08 | >10 | – | 0.105 µM | – | IC50 [6]: 0.237 µM
Cc1nc(-c2ccc(CCN3CCN(c4cccc5ccccc45)CC3)cc2)cs1 | 6.97 | >10 | – | 0.166 µM | – | –
CN1CCN(C2=Nc3cc(Cl)ccc3Nc3ccccc32)CC1 [CLOZAPINE] | – | – | – | – | 6.9 mg/kg | MED (Rattus norvegicus [16]): inactive
Oc1nc2ccc(CCN3CCN(c4cccc5ccccc45)CC3)cc2o1 | 7.36 | 10 | 8.21 | 0.045 µM | 1.6 mg/kg | IC50 [4]: 0.01 µM; ED50 (Rattus norvegicus [8]): 40.5 mg/kg; MED (Rattus norvegicus [11]): >10
